# Measurements pooled from the literature.
# Each line is one published result; the experiments were not run side by side.
# Target: Protein-tyrosine kinase 2-beta (PTK2B, Homo sapiens, UniProt Q14289)
SMILES,observed,technique,concentration,remaining binding [%]
c1cncc(-c2cccc(Nc3nccc(NC4CCCCC4)n3)c2)c1,binding,competition with immobilised ligand,10 µM,63
O=C(NC[C@@H]1[C@H]2CN(C(=O)OCc3cc(C(F)(F)F)cc(C(F)(F)F)c3)C[C@@H]12)c1ccc2[nH]nnc2c1,cell-free assay,competition with immobilised ligand,1 µM,85
Nc1ncc2c(n1)-c1c([nH]c3ccc(C#CC4CC4)cc13)CCCC2,binding,competition with immobilised ligand,1 µM,98
COc1ncc2cc3ccccc3nc2c1C#N,cell-free assay,competition with immobilised ligand,5 µM,100
Cc1cnn2ncc(-c3ccnc(N(C)C)n3)c2c1,binding,,1 µM,100
Nc1cnc(N2CCc3cc(S(=O)(=O)Nc4c(F)cc(Cl)cc4F)cc(N4CCCC4=O)c32)nc1,cell-free assay,competition with immobilised ligand,1 µM,100
CN(CCCC(F)(F)F)c1nccc(-c2cnn3ncccc23)n1,binding,,1 µM,100
O=C(NCCCN1CCOCC1)c1ccc(Nc2ncc(Cl)c(-c3ccc(Cl)s3)n2)cc1,binding,competition with immobilised ligand,1 µM,41
CCN1CCN(Cc2ccc(C(=O)Nc3ccc(C)c(Oc4ccc5c(c4)CC(=O)N5)c3)cc2C(F)(F)F)CC1,binding,competition with immobilised ligand,1 µM,49
O=C(Nc1c[nH]nc1C(=O)NC1CCNCC1)c1cc(F)cc(F)c1,binding,competition with immobilised ligand,1 µM,91
CC(C)CC(=O)N1CCc2nc(-c3ccc(Br)cc3)nc(N(C)Cc3ccccc3)c2C1,cell-free assay,competition with immobilised ligand,0.1 µM,100
N[C@H]1CCN(c2nccc(-c3cnn4ncccc34)n2)C1,binding,,1 µM,100
O=C(c1ccc(Nc2nccc(-c3cc4ccccc4s3)n2)cc1)N1CCC(N2CCCC2)CC1,binding,competition with immobilised ligand,1 µM,81
CN(C)c1nccc(-c2cnc3ncccn23)n1,binding,,1 µM,92
Cc1cnc(Nc2ccc(C(=O)N3CCC(N4CCCC4)CC3)cc2)nc1-c1cc2ccccc2s1,binding,competition with immobilised ligand,1 µM,28
CS(=O)(=O)c1cc(C2(NC(=O)c3cncc4c3cnn4-c3ccc(F)cc3)CC2)ccn1,cell-free assay,competition with immobilised ligand,1 µM,100
CN(C)c1ncc(F)c(-c2cnn3ncccc23)n1,binding,,1 µM,100
CN(C)C(=O)Cn1cc(-c2nc([C@@](C)(c3ccc(-c4cnc(N)nc4)cc3)C3CC3)no2)cn1,cell-free assay,competition with immobilised ligand,1 µM,87
CNC(=O)[C@@H]1CC[C@@H](n2c(-c3ccc4cnccc4c3)nc3ccc(C(=O)NCc4cccc(C(N)=O)c4)cc32)C1,binding,competition with immobilised ligand,1 µM,99
C[C@H](c1cccc(C#N)c1)n1cc(Cl)cc(C(N)=O)c1=N,cell-free assay,competition with immobilised ligand,1 µM,100
c1cnn2ncc(-c3ccnc(N4CCC45COC5)n3)c2c1,binding,,1 µM,80
